High-throughput results deposited in PubChem BioAssay by several laboratories.
NR2E3 ag-1 = NR2E3 agonists in two-hybrid cells, primary screen, cell-based, luminescence, CHO-S, Gal4-NCOR/VP16-NR2E3; luciferase; inhibition of corepressor binding, % at 3.98 µM; 0.35% of 360,000 active; AID 602229, 2012;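 active means inhibition above the mean of all tested compounds plus 3 SD, cut at about 70% in these data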;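 further: higher means lower luciferase signal from less NR2E3 corepressor binding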
Target sequence (Q9Y5X4 whole entry, looked up, the tested form may be a part): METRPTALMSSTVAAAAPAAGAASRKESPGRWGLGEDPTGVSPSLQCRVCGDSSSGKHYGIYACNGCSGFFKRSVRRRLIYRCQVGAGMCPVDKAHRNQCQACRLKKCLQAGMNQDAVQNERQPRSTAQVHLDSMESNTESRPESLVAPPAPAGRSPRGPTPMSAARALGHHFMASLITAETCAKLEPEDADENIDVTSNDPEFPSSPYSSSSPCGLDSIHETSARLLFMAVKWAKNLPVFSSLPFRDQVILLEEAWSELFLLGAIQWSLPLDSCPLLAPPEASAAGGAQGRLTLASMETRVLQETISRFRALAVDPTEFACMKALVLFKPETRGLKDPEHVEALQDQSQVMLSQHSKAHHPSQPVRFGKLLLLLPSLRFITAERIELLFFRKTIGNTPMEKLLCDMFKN
NR2E3 ag-2 = inhibitors of NR2E3-RetCOR corepressor binding, primary screen, NR2E3 agonist project, biochemical, TR-FRET, GST-NR2E3, biotin-RetCOR; inhibition of corepressor binding, % at 4.78 µM; 0.12% of 320,000 active; 1536-well; Photoreceptor-specific nuclear receptor (Homo sapiens), Q9Y5X4; AID 2300, 2010;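 active means percent inhibition above the cutoff of mean plus 3 SD of all tested compounds, set per screening campaign, cut at about 20% in these data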
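system = GST-tagged NR2E3 plus biotinylated RetCOR corepressor | input = 1.35 nM GST-NR2E3 | also added = 7 nM biotin-RetCOR | schedule = 5 h incubation at 4 °C | measured by = TR-FRET with europium anti-GST and streptavidin-D2, 340 nm excitation | read-out = percent loss of FRET ratio relative to control wells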
aDG glyco act = activators of alpha-DG glycosylation, primary screen, uHTS, Pro5-aDG cells, AlphaScreen; alpha-DG glycosylation AlphaScreen (IIH6); 0% Pro5, 100% B10-LARGE cell signal; activation, % at 10 µM; 0.22% of 360,000 active; AID 624168, 2012;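 active means activation of at least 8% versus controls, or a plate z-score of at least 8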;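 further: Pro5 are CHO cells carrying HIG-tagged alpha-DG that lacks glycosylation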
Jurkat NFkB inh = inhibitors of induced NF-kB luciferase reporter, primary screen, TCR NF-kB activation inhibitor project, cell-based, luminescence, uHTS; Jurkat, PMA/ionomycin-induced NF-kB luciferase reporter; inhibition, % at 4 µM; 0.53% of 330,000 active; AID 435003, 2010; in the data active means inhibition above about 50%
697 NFkB inh = inhibitors of PMA/ionomycin-induced NF-kB reporter, 697 cells, primary screen, B-cell NF-kB inhibitor project, cell-based, luminescence, uHTS | 697 B-cell NF-kB luciferase reporter, 16 h | inhibition, % at 4 µM | 0.33% of 330,000 active | AID 435022, 2010; in the data active means inhibition above about 35%
MPTP block = mitochondrial permeability transition pore inhibitors, primary screen, biochemical, isolated mouse mitochondria, absorbance | Ca2+ swelling absorbance, 30 min | inhibition, % at 10 µM | 1.4% of 360,000 active;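 active means inhibition of 50% or more, scaled per plate between neutral and stimulator controls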
NR2E3 ag conf = NR2E3 agonist confirmation in cells, cell-based, luminescence, CHO-S two-hybrid; 51% of 2,300 active; CHO-S mammalian two-hybrid NR2E3-NCOR, luciferase luminescence; inhibition, % at 3.98 µM; shares compounds with NR2E3 ag-1;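 active means average inhibition above a cutoff equal to the mean inhibition of all tested compounds plus one SD, cut at about 70% in these data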
GAL4-VP16 luc = GAL4-VP16 reporter modulators, confirmation, counter-screen for NR2E3 agonist project, cell-based, luminescence, CHO-S, high throughput. CHO-S GAL4-VP16 luciferase reporter. inhibition, % at 3.98 µM. 29% of 2,300 active. shares compounds with NR2E3 ag-1;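 active means mean inhibition above a cutoff equal to the average over all tested compounds plus one standard deviation, cut at about 70% in these data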;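 further: luciferase from a UAS reporter driven by GAL4-VP16 transactivation; higher means less reporter light so more repression of VP16 activity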
Rh123 counter = fluorescence retest of MPTP screen hits in isolated mitochondria, single concentration. shares compounds with MPTP block. membrane potential, Rhodamine 123 fluorescence. inhibition, % at 10 µM. 78% of 5,000 active; in the data active means inhibition above about 22%
aDG conf = alpha-DG glycosylation enhancers, retest, confirmation, single concentration, Pro5-aDG cells | shares compounds with aDG glyco act | IIH6 AlphaLISA; scaled to LARGE-overexpressing B10 cells as 100% | activation, % at 10 µM (by protocol) | 17% of 600 active;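 active means activation of at least 7% in one or more replicates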;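 further: cells exposed to compound for two days before detection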
Each line names hits and unclear results; the compound was inactive in the other large screens (follow-up assays come after a bar, where shown). Sampled rows, rich in hits. Any-hit rate of the full collection: about 2.4%.

Cc1cc(Oc2nnnn2-c2ccccc2)ccc1Cl	none
Cc1ccc(C(O)c2ncc(-c3ccc(Cl)cc3)[nH]2)cc1F (stereo unspecified)	none (no result: NR2E3 ag-2, Jurkat NFkB inh, 697 NFkB inh)
CC(C)(C)C(=O)NC(=S)NNC(=O)c1ccc(-c2ccccc2)cc1	MPTP block 93.5 | NR2E3 ag conf 96.4 | GAL4-VP16 luc inactive | Rh123 counter 22.6
O=S(=O)(c1cc(C(F)(F)F)ccc1Cl)N1CCN(c2ncnc3ccccc23)CC1	NR2E3 ag-1 98.8, aDG glyco act 4.5, MPTP block 93.4 (no result: NR2E3 ag-2) | NR2E3 ag conf 95.0 | GAL4-VP16 luc 85.8 | Rh123 counter 104.8 | aDG conf inactive
Cc1ccc(C)c(-n2sc3ccc(F)cc3c2=O)c1	none | NR2E3 ag conf inactive | GAL4-VP16 luc inactive
CCc1c(C(=O)N/N=C/c2ccc(OCc3ccc(F)cc3)c(OC)c2)nnn1-c1nonc1N	aDG glyco act 3.5 | aDG conf inactive
Clc1ccc(SCc2cc(N3CCOCC3)nc(-c3ccccn3)n2)cc1	NR2E3 ag-1 94.5, aDG glyco act 8.5 | NR2E3 ag conf inactive | GAL4-VP16 luc inactive | aDG conf 4.0
CC(=O)c1c(C)[nH]c(C(=O)OCCCCN2C(=O)c3ccccc3C2=O)c1C	NR2E3 ag-1 88.8, aDG glyco act 6.9, MPTP block 102.6 | NR2E3 ag conf 96.2 | GAL4-VP16 luc 88.5 | Rh123 counter 90.7 | aDG conf inactive
Cc1ccc2ccc3cccnc3c2n1	aDG glyco act 3.6 (no result: Jurkat NFkB inh, 697 NFkB inh) | NR2E3 ag conf inactive | GAL4-VP16 luc inactive | aDG conf 4.7
O=C(Nc1cccs1)Nc1ccc(F)cc1F	none
CN1CCN(CC(O)COc2ccc(C34CC5CC(CC(C5)C3)C4)cc2)CC1 (stereo unspecified)	none (no result: NR2E3 ag-2, Jurkat NFkB inh, 697 NFkB inh)
Clc1ccccc1Nc1nc(NCc2ccccc2)nc2ccsc12	aDG glyco act 6.4 (no result: NR2E3 ag-2, Jurkat NFkB inh, 697 NFkB inh) | NR2E3 ag conf inactive | GAL4-VP16 luc inactive | aDG conf inactive
COC(=O)c1c(C)oc2ccc(N(C(=O)c3ccncc3)S(=O)(=O)c3ccc(C)cc3C)cc12	NR2E3 ag-1 91.1, MPTP block 62.3 | NR2E3 ag conf 93.5 | GAL4-VP16 luc inactive | Rh123 counter 28.7
CCn1c(Cl)c(C=O)s/c1=N\S(=O)(=O)c1ccccc1	none | NR2E3 ag conf inactive | GAL4-VP16 luc inactive
CC(C)NC(=S)N/N=C1\CCCCC1C1CCCCC1 (stereo unspecified)	aDG glyco act 7.2 | NR2E3 ag conf inactive | GAL4-VP16 luc inactive | aDG conf inactive
Nc1ccc(N=Nc2ccc(N)cc2)cc1	none
Cc1ccc(NC(=O)c2ccccc2NS(=O)(=O)c2ccc(F)cc2)cc1S(=O)(=O)N1CCCCC1	NR2E3 ag-1 88.5, MPTP block 95.4 | NR2E3 ag conf 98.0 | GAL4-VP16 luc 91.8 | Rh123 counter 83.7
Cc1sc2ncnc(NCC(O)c3ccccc3)c2c1C (stereo unspecified)	NR2E3 ag-1 75.2, aDG glyco act 2.7, MPTP block 68.8 | NR2E3 ag conf 70.8 | GAL4-VP16 luc inactive | Rh123 counter 57.6 | aDG conf inactive
CCn1cc(CN(C)S(=O)(=O)c2ccc3ccccc3c2)c(C)n1	MPTP block 91.4 | NR2E3 ag conf 87.8 | GAL4-VP16 luc 70.8 | Rh123 counter 84.6
C1CC(=NN=C2CCSCC2)CCS1	none (no result: NR2E3 ag-2, Jurkat NFkB inh, 697 NFkB inh)
CC12CCC(=O)C=C1CCC1C2CCC2(C)C(c3csc(N)n3)CCC12 (stereo unspecified)	NR2E3 ag-1 75.2, aDG glyco act 7.0, MPTP block 87.4 (no result: NR2E3 ag-2, Jurkat NFkB inh, 697 NFkB inh) | NR2E3 ag conf 94.1 | GAL4-VP16 luc 76.2 | Rh123 counter 91.8 | aDG conf inactive
S=C1NC2(CCCCC2)Nc2ccccc21	none
CC(C(=O)Nc1cccnc1)c1ccc([N+](=O)[O-])cc1 (stereo unspecified)	none
CC1(C(=O)Nc2ccc3c(c2)OCCO3)CC1(Cl)Cl (stereo unspecified)	none
O=C(NCCc1cn2ccccc2n1)c1cc(COc2ccc3ncccc3c2)on1	aDG glyco act 10.1, MPTP block 101.5 | NR2E3 ag conf inactive | GAL4-VP16 luc inactive | Rh123 counter 92.4 | aDG conf inactive
Cc1ccc(S(=O)(=O)N2[C@@H](c3ccc(Cl)cc3)C(C(=O)O)=CC[C@H]2c2ccc(Cl)cc2)cc1	none | NR2E3 ag conf inactive | GAL4-VP16 luc inactive
COCCCNC(=S)NNC(=O)c1ccc(S(=O)(=O)N2CCC(C)CC2)cc1	none
O=[N+]([O-])c1ccc(NCCNCCOc2nonc2-c2ccccc2)c([N+](=O)[O-])c1	none
COCC1CCN(C(=O)c2cc(COc3ccc4ncccc4c3)on2)CC1	aDG glyco act 6.7, MPTP block 74.0 | NR2E3 ag conf 90.7 | GAL4-VP16 luc 75.0 | Rh123 counter 80.6 | aDG conf inactive
CCC(c1nnnn1-c1c(C)cccc1C)N1CCN(c2ccc(C(F)(F)F)cc2[N+](=O)[O-])CC1 (stereo unspecified)	aDG glyco act 7.6 (no result: NR2E3 ag-2, Jurkat NFkB inh, 697 NFkB inh) | NR2E3 ag conf inactive | GAL4-VP16 luc inactive | aDG conf inactive
CCN(CC)c1ccc(S(=O)(=O)Nc2cc(Cl)ccc2Cl)cc1NC(=S)NC(=O)C1CCCC1	none | NR2E3 ag conf inactive | GAL4-VP16 luc inactive
CC(C)N1CCC1(C)C(=O)Nc1ccc2cn[nH]c2c1 (stereo unspecified)	none (no result: NR2E3 ag-2, Jurkat NFkB inh, 697 NFkB inh)
CC(=O)c1c(C)[nH]c(C(=O)OCC(=O)Nc2ccc(Cl)cc2[N+](=O)[O-])c1C	NR2E3 ag-1 86.4, aDG glyco act 8.4, MPTP block 90.6 | NR2E3 ag conf 96.4 | GAL4-VP16 luc 89.4 | Rh123 counter 93.0 | aDG conf inactive
COc1ccccc1OCC(=O)NNC(=O)C1CCN(c2ncnc3sc(C)c(C)c23)CC1	none
O=C1C(=O)N(CCN2CCOCC2)C(c2ccncc2)/C1=C(/O)c1ccc2c(c1)OCO2 (stereo unspecified)	none
